Compound activity as filed in PubChem.
In the library only some 3.1% were active in any assay of this set; here they are far more common.
LEDGF integ inh: blocks HIV-1 LEDGF/p75-dependent DNA integration. TR-FRET IN-LEDGF/p75 DNA integration, Eu/Cy5. inhibition, % at 3.7 µM. 370,000 tested, 0.64% active. AID 743269;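 active means inhibition above the screen-wide mean plus 3 SD, cut at about 13% in these data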;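 further: signal is the Cy5 over europium emission ratio at 671 and 618 nm; 0% = plate median of compound wells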
rCAG RNA binder: molecules binding r(CAG) RNA repeats | 370,000 tested, 1.3% active | r(CAG) RNA repeat, TO-PRO-1 dye displacement fluorescence | inhibition, % at 3 µM;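 active means inhibition above the plate cutoff, the mean of all test compounds on that plate plus 3 SD, cut at about 35% in these data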;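 further: 0% = DMSO alone and 100% = 100 µM mitoxantrone as full dye displacement; higher means more dye released from RNA so lower well fluorescence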
ATG4B inhibitor: ATG4B (human) cysteine protease inhibition | inhibition, % at 8.33 µM | Q9Y4P1 | 340,000 tested, 0.51% active | AID 504462 | ATG4B cleavage of LC3-PLA2, NBD-HPC fluorescence, 1 h; in the data active means inhibition above about 40%
UHRF1 binding: blocks human UHRF1 binding to methylated DNA | AID 687016 | inhibition, % at 4.4 µM | UHRF1 binding to methylated oligo, TR-FRET | 370,000 tested, 0.75% active | Q96T88; in the data active means inhibition above about 21%;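 further: UHRF1 SRA domain binding a hemimethylated CpG hairpin DNA probe; 0% = median of test compound wells and 100% = reference inhibitor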
MBD2 DNA inh: MBD2-methylated oligo binding inhibition. Q9UBB5. inhibition, % at 4.4 µM. AID 686964. 370,000 tested, 0.31% active. TR-FRET, MBD2 binding to methylated oligonucleotide; in the data active means inhibition above about 13%
CSN deneddyl inh: blocks human CSN-mediated cullin deneddylation; Purified CSN, SCF-Nedd8-OG deneddylation, fluorescence polarization; Q92905; inhibition, % at 12.5 µM; AID 651999; 360,000 tested, 0.38% active;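 active means pattern-corrected inhibition above about 35%, with an unprinted fluorescence ratio check between 0.5 and 1.5, limit read from the data, passing the limit was not always enough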;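 further: 0% = enzyme with substrate and 100% = substrate without enzyme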
Target sequence (Q92905 whole entry, looked up, one chain of several): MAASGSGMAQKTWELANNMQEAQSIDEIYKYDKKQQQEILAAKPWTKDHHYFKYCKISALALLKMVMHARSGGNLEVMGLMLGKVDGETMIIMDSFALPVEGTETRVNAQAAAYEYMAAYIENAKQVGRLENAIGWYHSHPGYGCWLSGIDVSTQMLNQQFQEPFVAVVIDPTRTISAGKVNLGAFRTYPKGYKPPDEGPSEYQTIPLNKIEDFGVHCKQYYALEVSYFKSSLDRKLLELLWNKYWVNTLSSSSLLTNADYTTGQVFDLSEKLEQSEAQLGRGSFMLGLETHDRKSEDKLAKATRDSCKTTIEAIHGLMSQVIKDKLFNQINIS
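test system = HEK293T-derived human Csn5 enzyme | amount = 0.24 nM Csn5 enzyme, final concentration | medium = Tris/NaCl/DTT buffer, pH 7.5 | schedule = 90 min reaction at room temperature | signal = FP | evaluation = inhibition of Csn5 cleavage, % | compound dosing = single dose of 12.5 µM compound with 0.25% DMSO | probe or stimulus = 10 nM SCFSkp2-Nedd8OG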
Starred values were filed as active, the others as inactive; nt = no result given.

SMILES	LEDGF integ inh	rCAG RNA binder	ATG4B inhibitor	UHRF1 binding	MBD2 DNA inh	CSN deneddyl inh
COc1ccc(Cl)cc1NC(=O)Cn1c(=O)n2nc(C)nc2c2ccccc21	-1.5	13.1	-9.6	70.0*	3.0	-3.5
COc1ccc(CN2C(=O)CCCC2(C)c2nnnn2-c2ccc3c(c2)OCCO3)cc1 (stereo unspecified)	-1.7	5.0	nt	-0.6	3.9	nt
Clc1ccc2nc(CN3CCCCC3)cn2c1	3.5	3.1	11.1	26.6*	1.0	-0.2
CN(Cc1ccccc1)S(=O)(=O)c1cccc(C(=O)OCc2cccc([N+](=O)[O-])c2)c1	-1.4	6.9	nt	-1.6	-1.6	nt
CC(OC(=O)/C=C/c1cccc(Cl)c1)C(=O)NC1CCCCC1C (stereo unspecified)	-1.1	-1.4	3.2	-1.5	1.9	-0.8
CC(=O)N1CC=CC1(C)C(=O)O (stereo unspecified)	-1.2	0.0	8.7	30.9*	-1.6	1.9
Clc1ccc([C@H]2OC[C@@]3(CNC4CCCCC4)CS[C@H](c4ccc(Cl)cc4)N23)cc1	5.7	2.6	nt	-0.9	0.9	nt
CC(=O)Nc1c(-c2ccc(F)cc2)nc2ncccn12	-4.0	4.3	nt	2.1	5.2	nt
N#CC1=C(SCC(=O)Nc2cccc3cccnc23)NC(=O)C(C#N)C12CCCCC2 (stereo unspecified)	-0.6	48.0*	-9.3	-3.3	-8.5	6.4
Cc1csc(NC(=O)c2ccc(COc3cccc(F)c3)o2)n1	-0.4	6.5	nt	2.4	-0.5	nt
COc1ccc(C2C(C(=O)Nc3ccc(C)c(C)c3)CCC(=O)N2c2ccc(OC)cc2)cc1 (stereo unspecified)	-0.9	1.4	nt	-3.8	-7.6	nt
COc1cccc(OC)c1C(=O)Oc1ccc2c(c1)O/C(=C\c1ccncc1)C2=O	-0.3	4.8	-5.5	36.6*	-4.8	8.8
COc1ccccc1C(=O)Oc1ccc2ccc(=O)oc2c1	-0.4	-1.1	-10.4	-1.6	2.2	0.2
O=C(C(=O)N1CCN(C(=O)Cc2ccccc2)CC1)c1cccc(C(F)(F)F)c1	2.5	-0.1	nt	57.8*	-6.2	nt
COc1cc([N+](=O)[O-])cc(/C=N/NC(=O)c2cccnc2)c1O	-2.7	8.8	-1.5	-7.5	-15.6	3.6
COc1ccc(-c2nn(-c3ccccc3)cc2C=O)cc1[N+](=O)[O-]	2.6	2.5	5.3	1.9	0.1	1.4
C=CCN1C(=O)[C@@H](CC(=O)N2CCOCC2)[C@]2(C(=O)OCC)CCCCC/C=C/12	-3.9	7.6	nt	5.4	-1.5	nt
COc1ccc2cc3[n+](cc2c1O)CCc1cc2c(cc1-3)OCO2	27.2*	17.0	nt	7.5	-1.0	6.3
O=S1(=O)c2ccccc2OC(COCc2ccccc2)CN1C1CC1 (stereo unspecified)	2.3	-0.7	3.9	25.9*	6.7	-5.7
O=C(Nc1cccnc1)NC1CCCCC1	0.5	-2.0	5.7	24.8*	3.1	8.6
O=C(OC12CCCN(C1)/C(=C/c1cccc(Cl)c1)C2)c1ccc(Cl)cc1 (stereo unspecified)	3.9	2.5	nt	4.7	-1.9	nt
COc1ccc(C(=O)/C(=C/N(C)C)S(=O)(=O)c2ccccc2)cc1	2.9	2.2	4.3	54.7*	2.8	-4.5
CCOC(=O)[C@@]12CCCC3=C1N(CCC3)C(=O)[C@H]2CC(=O)N1CCCCC1	-0.8	-3.1	nt	-0.9	-1.2	nt
CCOc1ccc(-c2nn[nH]n2)cc1	2.7	-1.9	-12.3	2.8	2.5	4.2
COC(=O)c1ccc(CSc2nc(-c3ccccc3)cs2)o1	-2.8	-1.4	1.1	21.5*	0.3	-0.2
SMILES	LEDGF integ inh	rCAG RNA binder	ATG4B inhibitor	UHRF1 binding	MBD2 DNA inh	CSN deneddyl inh
O=C(c1ccco1)n1nc(NCc2ccccc2)nc1NCc1ccccc1	-0.3	-3.9	26.8	-1.4	-0.4	-8.9
CCOC(=O)C1C[C@@H](O)C=CC1=O (stereo partly specified)	-4.5	nt	nt	-1.5	-3.1	nt
O=C(NCCN1CCOCC1)N1c2ccccc2Sc2ccccc21	1.5	-7.2	-11.9	-1.2	7.3	1.5
CCOC(=O)c1ccc(N/C=C/C(=O)c2ccc(OC)c(OC)c2)cc1	0.4	2.0	-7.3	-3.8	3.9	100.8*
CCOc1ccc(NC(=O)Nc2nc3ccc(S(C)(=O)=O)cc3s2)cc1	2.5	38.9*	6.2	-4.2	0.8	-0.9
Cc1cc(NC(=O)c2ccc3c(c2)C(=O)N(C2CCCCC2)C3=O)no1	2.8	0.5	-3.7	-2.6	-3.6	7.6
O=C(NNC(=S)NC(=O)c1ccccc1Cl)c1cccc([N+](=O)[O-])c1	-4.9	4.5	4.8	-7.4	3.5	-0.4
CCCc1nc2ccc(Cl)cn2c1Cc1ccc(C)cc1	5.6	1.7	nt	21.3*	11.1	1.2
CCOc1ccc(Cl)cc1-c1cc(C(=O)NC2CCCCC2)[nH]n1	-1.9	2.3	nt	78.8*	-0.6	5.2
O=C(O)c1cccc(Cn2c(Cl)c(/C=N/NC(=O)c3cc4ccccc4cc3O)sc2=O)c1	4.2	77.2*	10.4	-1.5	2.9	14.1
CCOc1ccccc1C1NC(=O)NC(C)=C1C(=O)OC1CCCCC1 (stereo unspecified)	-4.2	-5.2	4.2	80.9*	0.6	2.6
N#Cc1ccccc1OCc1cn(CC(=O)c2ccc(O)cc2)nn1	2.8	7.3	nt	22.2*	13.1	4.1
Cc1ccc2nc(-c3ccc(Cl)cc3)c(Cc3cccc(Cl)c3)n2c1	0.9	5.0	nt	2.6	4.9	2.9
O=C(CCNS(=O)(=O)c1ccc(Br)cc1)NCC(c1cccs1)N1CCOCC1 (stereo unspecified)	2.4	2.0	nt	-1.4	-2.7	1.1
COC(=O)[C@]12C[C@H](CC(=O)N3CCCC3)C(=O)N(Cc3ccc(Cl)cc3Cl)C1=C[C@H](C(C)(C)C)O[C@@H]2C	-3.0	1.4	nt	-2.1	-2.1	nt
CCOc1ccc(N2C(=O)C3ON(c4ccccc4)C(c4ccco4)C3C2=O)cc1 (stereo unspecified)	4.2	2.3	8.8	-5.2	-3.5	-6.1
Cc1cccc(NC(=O)c2ccc(S(=O)(=O)NCc3ccco3)cc2)n1	-1.0	4.3	4.9	30.3*	3.1	0.4
CCN(c1ccccc1)S(=O)(=O)c1cc(NC(=O)C2CC2)ccc1Cl	1.4	2.7	-1.6	4.0	3.0	-0.9
COC(=O)c1ccc(NCc2c(O)ccc(O)c2Br)cc1Cl	15.0*	23.0	-4.8	-1.4	-9.5	-3.2
